Assay results reported in ChEMBL document CHEMBL1240415, “Design, synthesis and antimicrobial activities of some new quinoline derivatives carrying 1,2,3-triazole moiety” (2010).
In brackets after ≈: the same amount, converted by molar mass.

How the values were obtained:
Type in all cases: functional
Staphylococcus aureus = test: Antibacterial activity against Staphylococcus aureus ATTC 25923 after 3 to 4 days by serial plate dilution method; conditions: for MIC: Staphylococcus aureus, ATTC 25923
Method in brief: (§1)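 Serial dilutions in Mueller-Hinton broth in tubes, pH adjusted to 5.0 with phosphate buffer. Inoculated with a standardized bacterial suspension and incubated 16–18 h at 37 °C. MIC is the lowest concentration with no visible growth, tested over 6.25–100 µg/mL. Zones come from an agar well diffusion assay: compounds in DMSO are added to wells in seeded agar, DMSO control, triplicate plates, 37 °C for 3–4 days, inhibition zone diameter in mm.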

Escherichia coli = test: Antibacterial activity against Escherichia coli ATTC 25922 after 3 to 4 days by serial plate dilution method; conditions: for MIC: Escherichia coli, ATTC 25922; method in brief: as §1
Pseudomonas aeruginosa = test: Antibacterial activity against Pseudomonas aeruginosa ATCC 27853 after 3 to 4 days by serial plate dilution method; conditions: for MIC: Pseudomonas aeruginosa, ATCC 27853; method in brief: as §1
Klebsiella pneumoniae = test: Antibacterial activity against recultured Klebsiella pneumoniae after 3 to 4 days by serial plate dilution method; conditions: for MIC: Klebsiella pneumoniae; method in brief: as §1
Streptococcus pyogenes = test: Antibacterial activity against Streptococcus pyogenes after 3 to 4 days by serial plate dilution method; conditions: for MIC: Streptococcus pyogenes; method in brief: as §1
Aspergillus flavus = test: Antifungal activity against Aspergillus flavus NCIM 524 after 3 to 4 days by serial plate dilution method; conditions: for MIC: Aspergillus flavus, NCIM 524
Method in brief: (§2)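 Sabouraud agar made from peptone, glucose and agar in water, pH 5.7. Fungal spores suspended in normal saline and used to lawn the plates, which were dried 1 h at 37 °C. Wells punched and compounds added in DMSO, with a DMSO solvent control. Triplicate plates held at 37 °C for 3–4 days. Read-out is inhibition zone diameter.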

Aspergillus fumigatus = test: Antifungal activity against Aspergillus fumigatus NCIM 902 after 3 to 4 days by serial plate dilution method; conditions: for MIC: Aspergillus fumigatus, NCIM 902; method in brief: as §2
Talaromyces marneffei = test: Antifungal activity against recultured Penicillium marneffei after 3 to 4 days by serial plate dilution method; conditions: for MIC: Talaromyces marneffei; method in brief: as §2
[1] = system: Trichophyton mentagrophytes; test: Antifungal activity against recultured Trichophyton mentagrophytes after 3 to 4 days by serial plate dilution method; conditions: for MIC: Trichophyton mentagrophytes; method in brief: as §2
Candida albicans = test: Antifungal activity against Candida albicans after 3 to 4 days by serial plate dilution method; conditions: for MIC: Candida albicans; method in brief: as §2

| Structure (SMILES) | MIC (Staphylococcus aureus) | MIC (Escherichia coli) | MIC (Pseudomonas aeruginosa) | MIC (Klebsiella pneumoniae) | MIC (Streptococcus pyogenes) | MIC (Aspergillus flavus) | MIC (Aspergillus fumigatus) | MIC (Talaromyces marneffei) | MIC [1] | MIC (Candida albicans) | diameter of the inhibition zone (DIZ) (Staphylococcus aureus) | diameter of the inhibition zone (DIZ) (Escherichia coli) | diameter of the inhibition zone (DIZ) (Pseudomonas aeruginosa) | diameter of the inhibition zone (DIZ) (Klebsiella pneumoniae) | diameter of the inhibition zone (DIZ) (Streptococcus pyogenes) | diameter of the inhibition zone (DIZ) (Aspergillus flavus) | diameter of the inhibition zone (DIZ) (Aspergillus fumigatus) | diameter of the inhibition zone (DIZ) (Talaromyces marneffei) | diameter of the inhibition zone (DIZ) [1] | diameter of the inhibition zone (DIZ) (Candida albicans) |
| --- | --- | --- | --- | --- | --- | --- | --- | --- | --- | --- | --- | --- | --- | --- | --- | --- | --- | --- | --- | --- |
| COc1ccc(N2CCN(Cc3cn(-c4cc(C)nc5ccc(OC)cc45)nn3)CC2)c(C)c1 | 12.5 µg/mL (≈ 27.3 µM) | 12.5 µg/mL (≈ 27.3 µM) | 12.5 µg/mL (≈ 27.3 µM) | 6.25 µg/mL (≈ 13.6 µM) | 6.25 µg/mL (≈ 13.6 µM) | 6.25 µg/mL (≈ 13.6 µM) | 6.25 µg/mL (≈ 13.6 µM) | 6.25 µg/mL (≈ 13.6 µM) | 6.25 µg/mL (≈ 13.6 µM) | 6.25 µg/mL (≈ 13.6 µM) | 14 mm | 14 mm | 10 mm | 16 mm | 16 mm | 14 mm | 16 mm | 14 mm | 14 mm | 10 mm |
| COc1ccc2nc(C)cc(-n3cc(CN(C)C4CCCCC4)nn3)c2c1 | 50 µg/mL (≈ 137 µM) | 50 µg/mL (≈ 137 µM) | 50 µg/mL (≈ 137 µM) | 50 µg/mL (≈ 137 µM) | 50 µg/mL (≈ 137 µM) | 50 µg/mL (≈ 137 µM) | 50 µg/mL (≈ 137 µM) | 50 µg/mL (≈ 137 µM) | 50 µg/mL (≈ 137 µM) | 50 µg/mL (≈ 137 µM) | <10 mm | <10 mm | <10 mm | <10 mm | <10 mm | <10 mm | <10 mm | <10 mm | <10 mm | <10 mm |
| COc1ccc2nc(C)cc(-n3cc(CN4CCC(N5CCOCC5)CC4)nn3)c2c1 | 12.5 µg/mL (≈ 29.6 µM) | 12.5 µg/mL (≈ 29.6 µM) | 12.5 µg/mL (≈ 29.6 µM) | 12.5 µg/mL (≈ 29.6 µM) | 12.5 µg/mL (≈ 29.6 µM) | 12.5 µg/mL (≈ 29.6 µM) | 50 µg/mL (≈ 118 µM) | 50 µg/mL (≈ 118 µM) | 50 µg/mL (≈ 118 µM) | 50 µg/mL (≈ 118 µM) | 10 mm | 11 mm | 10 mm | 11 mm | 12 mm | 11 mm | <10 mm | <10 mm | <10 mm | <10 mm |
| COc1ccc2nc(C)cc(-n3cc(CN4CCN(C(C)C)CC4)nn3)c2c1 | 6.25 µg/mL (≈ 16.4 µM) | 6.25 µg/mL (≈ 16.4 µM) | 6.25 µg/mL (≈ 16.4 µM) | 6.25 µg/mL (≈ 16.4 µM) | 6.25 µg/mL (≈ 16.4 µM) | 6.25 µg/mL (≈ 16.4 µM) | 6.25 µg/mL (≈ 16.4 µM) | 6.25 µg/mL (≈ 16.4 µM) | 6.25 µg/mL (≈ 16.4 µM) | 6.25 µg/mL (≈ 16.4 µM) | 18 mm | 20 mm | 14 mm | 16 mm | 16 mm | 16 mm | 18 mm | 14 mm | 16 mm | 14 mm |
| COc1ccc2nc(C)cc(-n3cc(CNCCCN(C)C)nn3)c2c1 | 6.25 µg/mL (≈ 17.6 µM) | 6.25 µg/mL (≈ 17.6 µM) | 6.25 µg/mL (≈ 17.6 µM) | 6.25 µg/mL (≈ 17.6 µM) | 6.25 µg/mL (≈ 17.6 µM) | 6.25 µg/mL (≈ 17.6 µM) | 6.25 µg/mL (≈ 17.6 µM) | 6.25 µg/mL (≈ 17.6 µM) | 6.25 µg/mL (≈ 17.6 µM) | 6.25 µg/mL (≈ 17.6 µM) | 14 mm | 10 mm | 12 mm | 12 mm | 14 mm | 14 mm | 16 mm | 14 mm | 12 mm | 14 mm |

More lines, main results first:

| MIC (Staphylococcus aureus) | MIC (Escherichia coli) | MIC (Pseudomonas aeruginosa) | MIC (Klebsiella pneumoniae) | MIC (Streptococcus pyogenes) | MIC (Aspergillus flavus) | MIC (Aspergillus fumigatus) | MIC (Talaromyces marneffei) | MIC [1] | MIC (Candida albicans) | Structure (SMILES) | diameter of the inhibition zone (DIZ) (Staphylococcus aureus) | diameter of the inhibition zone (DIZ) (Escherichia coli) | diameter of the inhibition zone (DIZ) (Pseudomonas aeruginosa) | diameter of the inhibition zone (DIZ) (Klebsiella pneumoniae) | diameter of the inhibition zone (DIZ) (Streptococcus pyogenes) | diameter of the inhibition zone (DIZ) (Aspergillus flavus) | diameter of the inhibition zone (DIZ) (Aspergillus fumigatus) | diameter of the inhibition zone (DIZ) (Talaromyces marneffei) | diameter of the inhibition zone (DIZ) [1] | diameter of the inhibition zone (DIZ) (Candida albicans) |
| --- | --- | --- | --- | --- | --- | --- | --- | --- | --- | --- | --- | --- | --- | --- | --- | --- | --- | --- | --- | --- |
| 6.25 µg/mL (≈ 17.6 µM) | 6.25 µg/mL (≈ 17.6 µM) | 6.25 µg/mL (≈ 17.6 µM) | 6.25 µg/mL (≈ 17.6 µM) | 6.25 µg/mL (≈ 17.6 µM) | 6.25 µg/mL (≈ 17.6 µM) | 6.25 µg/mL (≈ 17.6 µM) | 6.25 µg/mL (≈ 17.6 µM) | 6.25 µg/mL (≈ 17.6 µM) | 6.25 µg/mL (≈ 17.6 µM) | COc1ccc2nc(C)cc(-n3cc(CN(C)CCN(C)C)nn3)c2c1 | 14 mm | 14 mm | 14 mm | 14 mm | 16 mm | 16 mm | 14 mm | 16 mm | 14 mm | 12 mm |
| 6.25 µg/mL (≈ 16.4 µM) | 6.25 µg/mL (≈ 16.4 µM) | 6.25 µg/mL (≈ 16.4 µM) | 6.25 µg/mL (≈ 16.4 µM) | 6.25 µg/mL (≈ 16.4 µM) | 6.25 µg/mL (≈ 16.4 µM) | 6.25 µg/mL (≈ 16.4 µM) | 6.25 µg/mL (≈ 16.4 µM) | 6.25 µg/mL (≈ 16.4 µM) | 6.25 µg/mL (≈ 16.4 µM) | COc1ccc2nc(C)cc(-n3cc(CN4CCN(C(C)=O)CC4)nn3)c2c1 | 20 mm | 18 mm | 14 mm | 12 mm | 16 mm | 14 mm | 16 mm | 16 mm | 14 mm | 10 mm |
| 6.25 µg/mL (≈ 14.1 µM) | 6.25 µg/mL (≈ 14.1 µM) | 6.25 µg/mL (≈ 14.1 µM) | 6.25 µg/mL (≈ 14.1 µM) | 6.25 µg/mL (≈ 14.1 µM) | 6.25 µg/mL (≈ 14.1 µM) | 6.25 µg/mL (≈ 14.1 µM) | 6.25 µg/mL (≈ 14.1 µM) | 6.25 µg/mL (≈ 14.1 µM) | 6.25 µg/mL (≈ 14.1 µM) | COc1ccc(N2CCN(Cc3cn(-c4cc(C)nc5ccc(OC)cc45)nn3)CC2)cc1 | 16 mm | 20 mm | 14 mm | 16 mm | 14 mm | 14 mm | 16 mm | 18 mm | 16 mm | 14 mm |
| 6.25 µg/mL (≈ 18.5 µM) | 6.25 µg/mL (≈ 18.5 µM) | 6.25 µg/mL (≈ 18.5 µM) | 6.25 µg/mL (≈ 18.5 µM) | 6.25 µg/mL (≈ 18.5 µM) | 6.25 µg/mL (≈ 18.5 µM) | 6.25 µg/mL (≈ 18.5 µM) | 6.25 µg/mL (≈ 18.5 µM) | 6.25 µg/mL (≈ 18.5 µM) | 6.25 µg/mL (≈ 18.5 µM) | COc1ccc2nc(C)cc(-n3cc(CNC4CCCC4)nn3)c2c1 | 12 mm | 12 mm | 12 mm | 14 mm | 12 mm | 10 mm | 14 mm | 10 mm | 10 mm | 10 mm |
